ChEMBL document CHEMBL2146387, “Synthesis and biological evaluation of a new vitamin D2 analogue” (Bioorg Med Chem Lett, 2012)
pIC50: −log10 of the molar value.

What was measured:
Mus musculus [1] = experiment: Toxicity in mouse assessed as increase in plasma calcium level at 5 ug/kg, ip qd for 4 days measured after 24 to 96 hrs postdose; format: organism-based; details: in vivo, 0.005 mg/kg
Summary of the method: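 Mice (n = 5/group) were dosed ip daily at 5 µg/kg body weight for 4 days, with isopropanol as vehicle. Plasma calcium was read by arsenazo III metallochromic absorbance before injection (0 h, basal) and at 24, 48, 72 and 96 h. Data are means ± SD of five animals, and the experiment was run twice.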

Mus musculus [2] = experiment: Toxicity in mouse assessed as increase in haematocrit at 5 ug/kg, ip qd for 4 days after 72 hrs of last postdose; format: organism-based; details: in vivo, 0.005 mg/kg
Summary of the method: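 Mice (n = 5/group) received a daily intraperitoneal injection at 5 µg/kg body weight for 4 days, with isopropanol as vehicle. Blood was drawn before dosing and at 24, 48, 72 and 96 h, and haematocrit was recorded from these samples.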

[3] = Cytotoxicity against human HN12 assessed as decrease in cell count after 120 hrs; format: functional; details: HN12, 120 h
HCT-116 = experiment: Cytotoxicity against human HCT116 assessed as decrease in cell count after 120 hrs; format: functional, cell-based; details: HCT-116, 120 h
Mus musculus [4] = experiment: Toxicity in mouse assessed as mortality at 5 ug/kg, ip qd for 4 days; format: organism-based; details: in vivo, 0.005 mg/kg, 96 h
Summary of the method: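 Mice, groups of 5, given daily intraperitoneal injection at 5 µg/kg body weight for 4 days, isopropanol vehicle group alongside. Blood collected before dosing and at 24, 48, 72 and 96 h for plasma calcium (arsenazo III absorbance). Health condition recorded daily; deaths noted. Experiment repeated two times.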

[5] = AUC (0 to 24 hrs) in mouse at 5 ug/kg; format: ADME, organism-based; parameters: dose 5 ug/kg, time < 24 hr; details: plasma, 0.005 mg/kg
[6] = Cmax in mouse at 5 ug/kg; format: ADME, organism-based; parameters: dose 5 ug/kg; details: in vivo, 0.005 mg/kg

C=C1/C(=C\C=C2/CCC[C@]3(C)[C@@H]([C@H](C)/C=C\[C@H](C)C(O)(CC)CC)CC[C@@H]23)C[C@@H](O)C[C@@H]1O
Activity (Mus musculus [1]): Toxic | Activity (Mus musculus [2]): Toxic | pIC50 [3]: 8.30 | pIC50 (HCT-116): 9.12 | Activity (Mus musculus [4]): Toxic

C=C1/C(=C\C=C2/CCC[C@]3(C)[C@@H]([C@H](C)CCCC(C)(C)O)CC[C@@H]23)C[C@@H](O)C[C@@H]1O [CALCITRIOL]
Activity (Mus musculus [1]): Toxic | Activity (Mus musculus [2]): Toxic | AUC(0-t) at 24 h [5]: > 40 ng·h/mL | Cmax [6]: > 10 ng/mL | Activity (Mus musculus [4]): Toxic
